Rows were chosen to be rich in hits. Some 4.1% of all compounds tested hit in one or more screens of this group.
APP 5'UTR act – activates APP 5'UTR luciferase reporter | SH-SY5Y APP 5'UTR luciferase reporter, luminescence; zero percent = DMSO vehicle wells | activation, % at 2 µM | 190,000 compounds, 1% hits | AID 1276;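 active = activation above a set limit, based on mean plus 3 SD of controls, cut at about 140% in these data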
NF-kB neuron act – raises NF-kB expression in human neuronal cells | NF-kB reporter expression; stronger effect = higher value | 190,000 compounds, 1.6% hits | fold change at 12.5 µM | AID 1239; in the data active = fold change above about 3.3
STAT1 activator – STAT1 signaling activation; NIH 3T3 STAT1-luciferase reporter, IFN-gamma, luminescence; 100% = IFN-gamma alone, no compound; 200,000 compounds, 2.6% hits; activation (% of control), % at 5.5 µM; AID 932;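 active = activation above the screen-wide mean activation plus 3 SD, cut at about 130% in these data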
FLuc stim CS – affects firefly luciferase, flagging false hits in luciferase stimulation screens | P08659 | ATPlite luciferase biochemical, luminescence, 10 min; 0 = ATP-free wells, 1 = DMSO control | activation factor at 10 µM | 200,000 tested, under 10 active | AID 1027;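 active = luciferase activation factor, scaled between plate controls, of at least 2 with compound at 10 µM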
Target sequence (P08659 whole entry, looked up): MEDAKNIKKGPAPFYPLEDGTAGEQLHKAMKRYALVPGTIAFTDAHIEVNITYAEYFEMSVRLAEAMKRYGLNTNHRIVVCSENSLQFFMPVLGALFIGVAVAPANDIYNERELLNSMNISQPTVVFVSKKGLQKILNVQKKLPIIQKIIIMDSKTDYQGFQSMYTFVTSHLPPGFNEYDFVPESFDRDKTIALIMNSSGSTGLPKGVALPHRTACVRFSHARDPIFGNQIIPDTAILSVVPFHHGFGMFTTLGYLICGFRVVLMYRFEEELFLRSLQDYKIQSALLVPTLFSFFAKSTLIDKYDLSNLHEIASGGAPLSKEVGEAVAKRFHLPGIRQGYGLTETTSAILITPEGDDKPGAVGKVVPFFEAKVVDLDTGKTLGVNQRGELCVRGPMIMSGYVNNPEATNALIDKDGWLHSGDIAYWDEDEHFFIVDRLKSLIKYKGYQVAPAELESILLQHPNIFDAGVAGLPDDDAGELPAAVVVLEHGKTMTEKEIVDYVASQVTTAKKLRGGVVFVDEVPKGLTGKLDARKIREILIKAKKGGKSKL
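Material: Luciferase/luciferin reagent mix; Doses: test compounds dosed from 2 mM stocks in 100% DMSO; Schedule: 10 min incubation after luciferase reagent addition, room temperature; Measured by: luminescence from luciferase reaction; Read-out: luminescence gain marking luciferase activators.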
FLuc inhib CS – inhibits firefly luciferase, flagging false hits in luciferase inhibition screens. AID 1006. P08659. ATPLite firefly luciferase biochemical luminescence, 10 min. inhibition, % at 10 µM. 200,000 compounds, 1.5% hits;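 active = inhibition above about 50% when tested at 10 µM, limit read from the data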
Large screens that a line does not name were inactive.

Clc1cccc(Nc2nc(-c3ccncc3)cs2)c1	none
COc1ccc2c(c1)C(C1=C(O)CC(C)(C)CC1=O)C1=C(CC(C)(C)CC1=O)O2 (stereo unspecified)	none
O=C(/C=C\Nc1ccc2c(c1)OCO2)c1ccccn1	FLuc inhib CS 95
CCc1nnc(NC(=O)c2ccncc2)s1	none
CCn1c2ccccc2c2nnc(SCCCn3c(=O)[nH]c4ccccc43)nc21	none
CSc1nc2ccc3nc(NC(=O)c4ccc(C)cc4)sc3c2s1	none
CC1(C)CC(=O)C2=C(C1)Nc1ccccc1NC2c1cccnc1 (stereo unspecified)	none (no result: APP 5'UTR act, STAT1 activator)
COc1ccc2nc(SCC(N)=O)[nH]c2c1	none
CN(C)/C=N/c1sc2c(c1C#N)CCCC2	none
CCCCn1c(/N=C/c2ccc(N(C)C)cc2)nc2ccccc21	FLuc inhib CS 61
Cc1cc2nc(N3C(=O)CNC3=S)sc2cc1C	FLuc inhib CS 82
COc1ccc(/C=N/NC(=O)CNC(=O)COc2ccccc2)cc1	none
CCOc1ccccc1-c1c2cc(O)c(=O)cc-2oc2cc(O)c(O)cc12	none
CC(=O)Nc1ccc(C(=O)Nc2nc(-c3ccccn3)cs2)cc1	none
Cc1[nH]n(-c2ccc([N+](=O)[O-])cc2)c(=O)c1C=NCC1CCCO1 (stereo unspecified)	STAT1 activator 134.7
CC(On1c(-c2ccccc2)nc2ccc(Cl)cc21)C(=O)O (stereo unspecified)	none
COC(=O)c1sccc1NC(=O)CSc1cccc(Cl)c1Cl	none
COc1cc(/C=N/NC(=O)c2cccc([N+](=O)[O-])c2)ccc1OCc1ccccc1	none
O=C(CSc1nc2ccccc2o1)NCc1n[nH]c(=O)c2ccccc12	none
O=C(O/N=C(/c1ccccc1)c1ccncc1)c1cccc(F)c1	none
Cc1cc(C(C)(C)C)oc1C(=O)N(CC(=O)NC1CCCC1)c1cccc(C(F)(F)F)c1	none
COc1ccc(/C=N/NC(=S)Nc2cccc(C(=O)O)c2)cc1	FLuc inhib CS 56
O=C(/C=C\Nc1ccc2c(c1)OCO2)c1ccc2c(c1)OCO2	APP 5'UTR act 197, NF-kB neuron act 8, FLuc inhib CS 89
Nc1c(N)c2ccccc2oc1=O	none
Cc1cnc(NC(=O)c2ccc3c(c2)C(=O)N(Cc2ccco2)C3=O)s1	none
O=C1CCCC/C1=C/Nc1ccc(C(=O)O)cc1	none (no result: APP 5'UTR act)
NC(=O)c1c(NC(=S)Nc2ccc(F)cc2)sc2c1CCCC2	none
C/C(=N\N1CCN(C2c3ccccc3-c3ccccc32)CC1)c1cccnc1	none
Cc1cc(C(=O)Cn2nnc3ccccc3c2=O)c(C)n1Cc1cccs1	APP 5'UTR act 223, FLuc inhib CS 80
O=C(O)c1cc(-c2c[nH]c3ccccc23)nc2ccc3ccccc3c12	FLuc inhib CS 80
O=c1oc2ccccc2c(Nc2cc3ccccc3cc2O)c1[N+](=O)[O-]	none
O=C(O)c1ccc(NC(=O)c2cn(-c3ccccc3)nc2-c2ccccc2)cc1	STAT1 activator 146
CCCC(C)C(=O)Nc1ccc(S(N)(=O)=O)cc1 (stereo unspecified)	none
CCOC(=O)Nc1nnc(-c2cccc(OC)c2)s1	none
Cc1ccc2nc(=O)c(NNc3ccccc3)cnc2c1	STAT1 activator 139
O=C(NCc1ccccc1)N(Cc1nc2ccccc2c(=O)[nH]1)C1CCCC1	none
Cc1ccc(/C=C/c2nc3ccccc3[nH]2)o1	APP 5'UTR act 259, NF-kB neuron act 6.5, FLuc inhib CS 86
Clc1ccc(/C=C/c2ncc3ccccn23)cc1	NF-kB neuron act 3.7, STAT1 activator 144, FLuc inhib CS 67
CCN1C(=O)c2cccc3c(Cl)ccc(c23)C1=O	none
COc1ccc(/C=C/C(=O)NCC(=O)N/N=C/c2ccc(OC)cc2)cc1	none
CC(C)(C)c1ccc(S(=O)(=O)NCc2ccc(C(=O)NCc3ccccn3)cc2)cc1	none
Fc1c(F)c(F)c(N/N=C/c2c[nH]c3ccccc23)c(F)c1F	NF-kB neuron act 13
COc1cccc(/C=N/Nc2cc(Cl)nc(C)n2)c1O	FLuc inhib CS 54
N#Cc1ccc(-n2c(-c3ccccc3)nnc2-c2ccccc2)cc1C#N	none
Clc1ccccc1-c1nnc(-c2ccccc2Cl)o1	NF-kB neuron act 3.4
COc1ccc(C(=O)Nc2nc(C)c(C(=O)N(C)C)s2)cc1OC	none
Cc1cc(Nc2ccc(F)cc2F)n2nc(C)nc2n1	none
COC(=O)c1cn(NC(=O)c2cc([N+](=O)[O-])ccc2F)c(=O)c2ccccc12	STAT1 activator 139.1
C/C(=N/NC(=O)c1ccccn1)c1ccco1	FLuc inhib CS 70
COc1ccc(C/C(C)=N/NC(=S)Nc2ccccc2F)cc1	APP 5'UTR act 176
Fc1ccc(Nc2nc3ccccc3s2)cc1	NF-kB neuron act 3.3, STAT1 activator 146
COc1ccc(-c2csc(Nc3ccc(C)cn3)n2)cc1	STAT1 activator 139 (no result: NF-kB neuron act)
O=C1c2ccccc2-c2nnc(-c3ccc(F)cc3)cc21	APP 5'UTR act 144, NF-kB neuron act 4.5, FLuc inhib CS 79
CC(NS(=O)(=O)c1ccc2c(c1)OCCCO2)C(=O)O (stereo unspecified)	none
O=C(CSc1ncnc2ccccc12)N1CCCC1	none
O=C(Nc1ccc(CSc2ccccc2)cc1)c1ccccc1	none
CCc1ccc(NC(=S)N2CCCCCCC2)cc1	FLuc inhib CS 54
CCN(CC)Cc1c(O)ccc2c(=O)c(-c3ccc4c(c3)OCCO4)coc12	none
COc1ccc(NC(=O)c2csc3c2CCCC3)cc1	APP 5'UTR act 159.3, NF-kB neuron act 7.31, STAT1 activator 141.5
O=C1CCCC/C1=C/Nc1ccc2c(c1)OCO2	STAT1 activator 141
O=C(Nc1ccccc1)N1N=C(c2ccc(F)cc2)CC1c1ccc(F)cc1 (stereo unspecified)	none
CCOCCCNc1ccc(-c2ccccc2)nn1	STAT1 activator 140
NC(=O)c1ccc2nc(NC(=O)c3ccc(N)cc3)sc2c1	STAT1 activator 142
COCCCn1c(SCC(=O)Nc2ccc(C(C)=O)cc2)nc2ccccc2c1=O	none
CC(C)(C)c1ccc(-c2noc(CCC(=O)NCC3CCCO3)n2)cc1 (stereo unspecified)	FLuc inhib CS 64.2
Cc1cc(=O)oc2cc(NC(=O)c3cc4ccccc4o3)ccc12	none
O=C(Nc1nonc1-c1ccc(Cl)cc1)c1ccccc1	none
